# Experimental data reported in ChEMBL document CHEMBL1811814, “Synthesis and evaluation of indole, pyrazole, chromone and pyrimidine based conjugates for tumor growth inhibitory activities--development of highly efficacious cytotoxic agents” (Eur J Med Chem, 2010).
# Tests used:
# Format in all cases: functional
# HT-29 [1] = assay: Growth inhibition of human HT-29 cells
# SF-295 [2] = assay: Growth inhibition of human SF295 cells assessed tumor cell growth at 10^-5 M; set-up: scale not given: the % may be the effect or the level left
# How it was run: (§1)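 NCI 60-human-tumor-cell-line panel screen. Each compound was tested at a single concentration of 10^-5 M, and percent growth of tumor cells was recorded for each cell line. Growth inhibition was expressed from these percent-growth values.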
# SK-OV-3 [3] = assay: Growth inhibition of human SKOV3 cells assessed tumor cell growth at 10^-5 M; set-up: scale not given: the % may be the effect or the level left; how it was run: as §1
# OVCAR-5 [4] = assay: Growth inhibition of human OVCAR5 cells assessed tumor cell growth at 10^-5 M; set-up: scale not given: the % may be the effect or the level left; how it was run: as §1
# OVCAR-4 [5] = assay: Growth inhibition of human OVCAR4 cells
# NCI/ADR-RES [6] = assay: Growth inhibition of human NCI/ADR-RES cells assessed tumor cell growth at 10^-5 M; set-up: scale not given: the % may be the effect or the level left; how it was run: as §1
# HOP-92 = assay: Growth inhibition of human HOP92 cells assessed tumor cell growth at 10^-5 M; set-up: scale not given: the % may be the effect or the level left; how it was run: as §1
# OVCAR-8 = assay: Growth inhibition of human OVCAR8 cells assessed tumor cell growth at 10^-5 M; set-up: scale not given: the % may be the effect or the level left; how it was run: as §1
# SF-268 = assay: Growth inhibition of human SF268 cells assessed tumor cell growth at 10^-5 M; set-up: scale not given: the % may be the effect or the level left; how it was run: as §1
# UACC-62 [7] = assay: Growth inhibition of human UACC62 cells
# DU-145 = assay: Growth inhibition of human DU145 cells
# SNB-75 = assay: Growth inhibition of human SNB75 cells
# UO-31 = assay: Growth inhibition of human UO31 cells
# HCT-116 = assay: Growth inhibition of human HCT116 cells
# NCI-H226 = assay: Growth inhibition of human NCI-H226 cells assessed tumor cell growth at 10^-5 M; set-up: scale not given: the % may be the effect or the level left; how it was run: as §1
# OVCAR-4 [8] = assay: Growth inhibition of human OVCAR4 cells assessed tumor cell growth at 10^-5 M; set-up: scale not given: the % may be the effect or the level left; how it was run: as §1
# K562 = assay: Growth inhibition of human K562 cells assessed tumor cell growth at 10^-5 M; set-up: scale not given: the % may be the effect or the level left; how it was run: as §1
# NCI-H322M = assay: Growth inhibition of human NCI-H322M cells
# HT-29 [9] = assay: Growth inhibition of human HT-29 cells assessed tumor cell growth at 10^-5 M; set-up: scale not given: the % may be the effect or the level left; how it was run: as §1
# SNB-19 = assay: Growth inhibition of human SNB19 cells assessed tumor cell growth at 10^-5 M; set-up: scale not given: the % may be the effect or the level left
# How it was run: (§2)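 Single-dose screen at 10^-5 M across the 60 human tumor cell line panel, run to NCI standards. The value is the percent growth of each cell line in the presence of compound. Compounds active at this dose moved on to five-concentration testing (10^-4 to 10^-8 M).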
# 786-0 = assay: Growth inhibition of human 786-0 cells
# NCI/ADR-RES [10] = assay: Growth inhibition of human NCI/ADR-RES cells
# UACC-62 [11] = assay: Growth inhibition of human UACC62 cells assessed tumor cell growth at 10^-5 M; set-up: scale not given: the % may be the effect or the level left; how it was run: as §2
# KM12 [12] = assay: Growth inhibition of human KM12 cells assessed tumor cell growth at 10^-5 M; set-up: scale not given: the % may be the effect or the level left; how it was run: as §1
# CCRF-CEM = assay: Growth inhibition of human CCRF-CEM cells assessed tumor cell growth at 10^-5 M; set-up: scale not given: the % may be the effect or the level left; how it was run: as §1
# MDA-MB-468 [13] = assay: Growth inhibition of human MDA-MB-468 cells assessed tumor cell growth at 10^-5 M; set-up: scale not given: the % may be the effect or the level left; how it was run: as §1
# MDA-MB-468 [14] = assay: Growth inhibition of human MDA-MB-468 cells
# TK-10 [15] = assay: Growth inhibition of human TK10 cells
# NCI-H23 = assay: Growth inhibition of human NCI-H23 cells assessed tumor cell growth at 10^-5 M; set-up: scale not given: the % may be the effect or the level left; how it was run: as §1
# CAKI-1 [16] = assay: Growth inhibition of human Caki1 cells assessed tumor cell growth at 10^-5 M; set-up: scale not given: the % may be the effect or the level left; how it was run: as §1
# MDA-MB-231 = assay: Growth inhibition of human MDA-MB-231 cells assessed tumor cell growth at 10^-5 M; set-up: scale not given: the % may be the effect or the level left; how it was run: as §1
# SK-MEL-5 = assay: Growth inhibition of human SK-MEL-5 cells
# OVCAR-5 [17] = assay: Growth inhibition of human OVCAR5 cells
# KM12 [18] = assay: Growth inhibition of human KM12 cells
# TK-10 [19] = assay: Growth inhibition of human TK10 cells assessed tumor cell growth at 10^-5 M; set-up: scale not given: the % may be the effect or the level left; how it was run: as §2
# SK-MEL-2 = assay: Growth inhibition of human SK-MEL-2 cells
# HL-60(TB) [20] = assay: Growth inhibition of human HL-60(TB) cells
# SF-539 = assay: Growth inhibition of human SF539 cells assessed tumor cell growth at 10^-5 M; set-up: scale not given: the % may be the effect or the level left; how it was run: as §1
# OVCAR-3 = assay: Growth inhibition of human OVCAR3 cells
# SK-OV-3 [21] = assay: Growth inhibition of human SKOV3 cells
# PC-3 = assay: Growth inhibition of human PC3 cells assessed tumor cell growth at 10^-5 M; set-up: scale not given: the % may be the effect or the level left; how it was run: as §1
# T47D = assay: Growth inhibition of human T47D cells assessed tumor cell growth at 10^-5 M; set-up: scale not given: the % may be the effect or the level left; how it was run: as §2
# SR = assay: Growth inhibition of human SR cells assessed tumor cell growth at 10^-5 M; set-up: scale not given: the % may be the effect or the level left; how it was run: as §2
# COLO 205 = assay: Growth inhibition of human COLO205 cells assessed tumor cell growth at 10^-5 M; set-up: scale not given: the % may be the effect or the level left; how it was run: as §1
# A549 = assay: Growth inhibition of human A549 cells
# CAKI-1 [22] = assay: Growth inhibition of human Caki1 cells
# HCT-15 = assay: Growth inhibition of human HCT15 cells
# SF-295 [23] = assay: Growth inhibition of human SF295 cells
# HL-60(TB) [24] = assay: Growth inhibition of human HL-60(TB) cells assessed tumor cell growth at 10^-5 M; set-up: scale not given: the % may be the effect or the level left
# How it was run: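 HL-60(TB), part of the 60-line panel, tested at a single concentration of 10^-5 M. The read-out is percent tumor cell growth relative to untreated growth.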
# SW-620 = assay: Growth inhibition of human SW620 cells
# MDA-MB-435 = assay: Growth inhibition of human MDA-MB-435 cells
# HOP-62 = assay: Growth inhibition of human HOP62 cells
# [25] = read-out: LC50 (the source's name)
compound,measurement,setting,value
O=C1/C(=C\c2ccccn2)c2ccccc2N1c1c(Cl)cccc1Cl,GI50,HT-29 [1],2.1 µM
same,CC50,HT-29 [1]; [25],9.1 µM
same,Activity,SF-295 [2],12.33%
same,Activity,SK-OV-3 [3],39.19%
same,Activity,OVCAR-5 [4],122.39%
same,GI50,OVCAR-4 [5],3.7 µM
same,CC50,OVCAR-4 [5]; [25],> 100 µM
same,Activity,NCI/ADR-RES [6],-26.73%
same,Activity,HOP-92,-7.93%
same,Activity,OVCAR-8,4.47%
same,Activity,SF-268,7.81%
same,GI50,UACC-62 [7],1.6 µM
same,CC50,UACC-62 [7]; [25],6.9 µM
same,GI50,DU-145,2.1 µM
same,CC50,DU-145; [25],9.1 µM
same,GI50,SNB-75,1.4 µM
same,CC50,SNB-75; [25],32.3 µM
same,GI50,UO-31,1.4 µM
same,CC50,UO-31; [25],6 µM
same,GI50,HCT-116,1.7 µM
same,CC50,HCT-116; [25],6.9 µM
same,Activity,NCI-H226,25.22%
same,Activity,OVCAR-4 [8],-7.46%
same,Activity,K562,9.42%
same,GI50,NCI-H322M,2.8 µM
same,CC50,NCI-H322M; [25],28.8 µM
same,Activity,HT-29 [9],10.75%
same,Activity,SNB-19,34.85%
same,GI50,786-0,1.9 µM
same,CC50,786-0; [25],6.6 µM
same,GI50,NCI/ADR-RES [10],3 µM
same,CC50,NCI/ADR-RES [10]; [25],> 100 µM
same,Activity,UACC-62 [11],24.91%
same,Activity,KM12 [12],-2.11%
same,Activity,CCRF-CEM,8.81%
same,Activity,MDA-MB-468 [13],-17.24%
same,GI50,MDA-MB-468 [14],0.9 µM
same,CC50,MDA-MB-468 [14]; [25],7.4 µM
same,GI50,TK-10 [15],3 µM
same,CC50,TK-10 [15]; [25],50.1 µM
same,Activity,NCI-H23,12.97%
same,Activity,CAKI-1 [16],-1.37%
same,Activity,MDA-MB-231,15.7%
same,GI50,SK-MEL-5,1.6 µM
same,CC50,SK-MEL-5; [25],5.7 µM
same,GI50,OVCAR-5 [17],2.4 µM
same,CC50,OVCAR-5 [17]; [25],> 100 µM
same,GI50,KM12 [18],1.8 µM
same,CC50,KM12 [18]; [25],6.3 µM
same,Activity,TK-10 [19],52%
same,GI50,SK-MEL-2,2.3 µM
same,CC50,SK-MEL-2; [25],24.5 µM
same,GI50,HL-60(TB) [20],3.8 µM
same,CC50,HL-60(TB) [20]; [25],> 100 µM
same,Activity,SF-539,1.27%
same,GI50,OVCAR-3,1.7 µM
same,CC50,OVCAR-3; [25],6.9 µM
same,GI50,SK-OV-3 [21],3.4 µM
same,CC50,SK-OV-3 [21]; [25],74.1 µM
same,Activity,PC-3,31.44%
same,Activity,T47D,12.74%
same,Activity,SR,-4.3%
same,Activity,COLO 205,-1.34%
same,GI50,A549,1.9 µM
same,CC50,A549; [25],43.6 µM
same,GI50,CAKI-1 [22],1.3 µM
same,CC50,CAKI-1 [22]; [25],7.4 µM
same,GI50,HCT-15,2 µM
same,CC50,HCT-15; [25],28.8 µM
same,GI50,SF-295 [23],1.7 µM
same,CC50,SF-295 [23]; [25],13.8 µM
same,Activity,HL-60(TB) [24],1.39%
same,GI50,SW-620,1.9 µM
same,CC50,SW-620; [25],6.7 µM
same,GI50,MDA-MB-435,1.8 µM
same,CC50,MDA-MB-435; [25],61.6 µM
same,GI50,HOP-62,2.3 µM
same,CC50,HOP-62; [25],89.1 µM
